{"data": "Results collected from several papers", "target": "Serine/threonine-protein kinase WNK2 (WNK2, Homo sapiens, UniProt Q9Y3S1)", "note": "Protocols differ between the studies behind these lines."}
{"Structure (SMILES)": "CCN(CC)CCNC(=O)c1c(C)[nH]c(/C=C2\\C(=O)Nc3ccc(F)cc32)c1C", "assay": "enzyme activity, inhibitor", "conditions": "0.3 µM", "measurement": "inhibition", "result": "3%"}
{"Structure (SMILES)": "COc1cccc(CNC(=O)c2nc3scc(COCc4ccc(C(=O)O)cc4)c3c(=O)[nH]2)c1", "assay": "cell-free assay, competition with immobilised ligand", "conditions": "1 µM", "measurement": "remaining binding", "result": "54.2%"}
{"Structure (SMILES)": "N#CCCc1ccc2c(c1)-c1[nH]c3ccc([N+](=O)[O-])cc3c1CC(=O)N2", "assay": "cell-free assay", "conditions": "0.5 µM", "measurement": "remaining signal", "result": "112%"}
{"Structure (SMILES)": "O=C(Nc1cnn(-c2csc(C(=O)NC3COC3)c2)c1)Nc1c(F)cccc1Cl", "assay": "enzyme activity, inhibitor", "conditions": "5 µM", "measurement": "remaining activity", "result": "91.9%"}
{"Structure (SMILES)": "CC(C)(C)c1nc2c(s1)c1nc(N)ncc1c1ccc(NS(=O)(=O)c3c(F)cccc3F)c(F)c12", "assay": "enzyme activity, inhibitor, radiometric", "conditions": "1 µM", "measurement": "remaining activity", "result": "101%"}
{"Structure (SMILES)": "CNC(=O)c1cc(Oc2ccc(NC(=O)Nc3ccc(Cl)c(C(F)(F)F)c3)cc2)ccn1", "assay": "enzyme activity, inhibitor", "conditions": "0.3 µM", "measurement": "inhibition", "result": "1%"}
{"Structure (SMILES)": "Cc1sc(C(=O)NC2COC2)cc1-n1cc(NC(=O)Nc2c(F)cccc2Cl)cn1", "assay": "enzyme activity, inhibitor", "conditions": "10 µM", "measurement": "remaining activity", "result": "91.1%"}
{"Structure (SMILES)": "CN(c1nccc(-c2cnn3ncccc23)n1)C1CC1", "assay": "binding", "conditions": "1 µM", "measurement": "remaining binding", "result": "100%"}
{"Structure (SMILES)": "CN([C@@H]1CCc2c(CC(=O)O)c3ccccc3n2C1)S(=O)(=O)c1ccc(F)cc1", "assay": "cell-free assay, competition with immobilised ligand", "conditions": "1 µM", "measurement": "remaining binding", "result": "92%"}
{"Structure (SMILES)": "CCCOc1ccc(OC)c(F)c1C(=O)c1ccc(C(=O)N[C@@H]2CNC[C@H]2NC(=O)c2ccc3[nH]ncc3c2)cc1", "assay": "enzyme activity, inhibitor", "conditions": "10 µM", "measurement": "remaining activity", "result": "92%"}
{"Structure (SMILES)": "CC(C)(O)[C@H]1CC[C@H](Nc2ccc3ncc(-c4cccc(C(F)(F)F)c4)n3n2)CC1", "assay": "enzyme activity, inhibitor", "conditions": "1 µM", "measurement": "remaining activity", "result": "86.2%"}
{"Structure (SMILES)": "COc1cc(Cl)c(C(=O)N[C@@H](CN[C@H]2CC[C@@H](N)CC2)Cc2ccc(C#N)cc2)cc1-c1ccc(CN[C@H](C)c2ccc(C)cc2)o1", "assay": "enzyme activity, inhibitor", "conditions": "1 µM", "measurement": "remaining activity", "result": "101%"}
{"Structure (SMILES)": "COCCOc1nc(-c2ccc(Cl)nc2)nc2c1CN(C(=O)c1ncn3ccccc13)CC2", "assay": "cell-free assay, competition with immobilised ligand", "conditions": "0.1 µM", "measurement": "remaining binding", "result": "100%"}
{"Structure (SMILES)": "O=C1Nc2ccc(Cl)cc2C1=Cc1cc(Cl)c(O)c(Cl)c1", "assay": "cell-free assay", "conditions": "0.5 µM", "measurement": "remaining signal", "result": "115%"}
{"Structure (SMILES)": "CC(=O)N1CCC(c2ccc(C(=O)NC(=N)N)cc2C(F)(F)F)CC1", "assay": "cell-free assay, competition with immobilised ligand", "conditions": "1 µM", "measurement": "remaining binding", "result": "98%"}
{"Structure (SMILES)": "CN1CC(Oc2cnc(C#N)cc2-c2ccn3nc(NC(=O)C4CC4)cc3c2)C1", "assay": "enzyme activity, inhibitor", "conditions": "1 µM", "measurement": "inhibition", "result": "8%"}
{"Structure (SMILES)": "Cc1ccc(Nc2nccc(N(C)c3ccc4c(C)n(C)nc4c3)n2)cc1S(N)(=O)=O", "assay": "enzyme activity, inhibitor", "conditions": "0.3 µM", "measurement": "inhibition", "result": "2%"}
{"Structure (SMILES)": "O=C(N1CCS(=O)(=O)CC1)N1C[C@H](c2ccc(OC(F)(F)F)cc2)C[C@H](c2nc(C3CC3)no2)C1", "assay": "cell-free assay, competition with immobilised ligand", "conditions": "1 µM", "measurement": "remaining binding", "result": "73%"}
